We go through two molecules from article PMC10077566 (ACS Omega, 2023).

The test system of one data set is U-87-MG spheroids. The data set can be described thus: Calcein-AM spheroid viability assay. The data set is classed as cell-based, human. Particulars: 10 μM, 24 h; six-day old spheroids, 10000 cells/well. The gist of the method:
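Six-day-old U-87-MG spheroids seeded at 10000 cells/well in U-bottom low-attachment 24-well plates from monolayers grown to 70% confluence, in serum-free B27 neuronal basal medium or FBS-supplemented EMEM, with medium changed every 3 days. Exposed to the test compound at 10 μM for 24 h, moved to a fresh plate, washed three times with assay buffer, then stained with 3 μM Calcein-AM for 1 h at 37 °C. Imaged by fluorescence.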

In the next data set the test system is primary mouse neurons. Description: MTT cytotoxicity / cell viability, noncancer cells. The data set is classed as cell-based. Particulars: 24 h, n = 3. The procedure, abridged: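 Primary mouse neurons were grown in serum-free DMEM/F12-based neural medium with L-glutamine, HEPES, penicillin/streptomycin and supplement. They were plated at 1×10^4 cells/well and allowed to spread for 24 h at 37 °C, 5% CO2, then treated with the test compound at 2 or 10 μM for 24 h. MTT was added for 4 h, then solubilizing solution for 4 h. Absorbance was read at 560 and 590 nm. Runs were in triplicate, with Student's t tests.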

The test system of another data set is U-87-MG cells. The data set can be described thus: Annexin V FITC-propidium iodide apoptosis assay, FACS. The data set is classed as cell-based, human. Particulars: Annexin V FITC/PI quadrant.
Another data set has as its target FABP3 (U-87-MG cells) (Homo sapiens, UniProt P05413). The data set can be described thus: FABP3-mediated internalization, antibody labeling and FACS. Type of data set: cell-based. Particulars: serum-free, 10 μM, FACS, Coralite 594-conjugated FABP3 antibody. The gist of the method:
(§1)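 Cells were kept in serum-free neuronal basal medium with B27 and seeded at 1×10^4 cells/well in 6-well plates, then left to spread for 4 h at 37 °C, 5% CO2. They were incubated with Coralite 594-conjugated anti-FABP3 mouse antibody, then with the test compound (10 μM) for 24 h. Cells were trypsinized, pelleted at […] for 5 min, resuspended in FACS buffer and filtered. Flow cytometry used 582 nm excitation.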

The next data set concerns the target FABP3 (U-138-MG cells) (Homo sapiens, UniProt P05413). The data set is described as above. The data set is classed as cell-based. Particulars: serum-free, 10 μM, FACS, Coralite 594-conjugated FABP3 antibody. The gist of the method:
as §1

Sequence of FABP3 (U-87-MG cells) (P05413 whole entry): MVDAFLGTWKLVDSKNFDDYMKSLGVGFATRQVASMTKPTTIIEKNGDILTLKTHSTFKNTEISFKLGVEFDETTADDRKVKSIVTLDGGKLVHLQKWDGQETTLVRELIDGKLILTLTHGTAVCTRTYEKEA
Sequence of FABP3 (U-138-MG cells) (P05413 whole entry): as above

`COc1cccc2c1C(=O)c1c(O)c3c(c(O)c1C2=O)C[C@@](O)(C(=O)CO)C[C@@H]3O[C@H]1C[C@H](N)[C@H](O)[C@H](C)O1` [DOX, doxorubicin]: in the data set on U-87-MG spheroids, the “spheroid viability, Calcein-AM fluorescence” value is on record as “scattered viable cells were seen throughout the spheroid”. Further, the cell viability (as a rule, the share of living cells, or the viability signal relative to a control) worked out at 49.3% with primary mouse neurons (2 μM) and 27.2% in the data set on primary mouse neurons (10 μM). In addition, the necrotic cells is recorded as 7.2% with U-87-MG cells (2 μM) and 24% in the data set on U-87-MG cells (10 μM).
Take ACGLSGLCVAK [A-COOP-K]: the FABP3-mediated internalization result on FABP3 (U-87-MG cells) and at FABP3 (U-138-MG cells) was “did not show internalization” throughout.
